In the library only some 3.5% were active in any assay of this set; here they are far more common.
RGS4 inh – RGS4 inhibitors, primary screen, cell-based, HEK293 M3R inducible RGS4, calcium flux | Regulator of G-protein signaling 4 (Homo sapiens), P49798 | Fluo-4 calcium flux; stronger effect = higher value; triggered by carbachol at its EC20 | B-score at 10 µM | 310,000 tested, 0.45% active | AID 463165, 2010;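 active = B-score, a plate-corrected calcium signal, over three deviations above library mean, with baseline fluorescence within five deviations of library mean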;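 note: RGS4 expression induced by doxycycline in cells with stable M3 receptor; B-score is computed from the integrated fluorescence ratio over baseline after carbachol; higher B-score means a larger calcium signal and so more RGS4 inhibition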
Target sequence (P49798 whole entry, looked up): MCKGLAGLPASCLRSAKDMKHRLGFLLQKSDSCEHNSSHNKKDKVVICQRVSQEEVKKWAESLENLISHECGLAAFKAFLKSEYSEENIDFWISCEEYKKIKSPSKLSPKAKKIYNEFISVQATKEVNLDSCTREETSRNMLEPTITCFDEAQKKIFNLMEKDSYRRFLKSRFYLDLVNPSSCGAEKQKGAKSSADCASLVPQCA
RGS4 act – RGS4 potentiators or activators, primary screen, cell-based, HEK293 M3R inducible RGS4, calcium flux; carbachol calcium flux Fluo4; stronger effect = lower value; B-score at 10 µM; 310,000 tested, 0.92% active;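 active = B-score of the integrated calcium signal more than 4 SD below the library mean, with starting fluorescence not abnormally high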;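 note: negative B-score means reduced calcium response which marks RGS4 activation or potentiation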
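System: HEK293 FlpIn-TREx cells, stable M3R, doxycycline-inducible RGS4. Timing: overnight RGS4 induction, 30 min dye load 37 °C, 20 min compound RT. Also added: carbachol, ECmax concentration. Measured by: Fluo4 fluorescence kinetic imaging of calcium. Evaluation: integrated calcium ratio converted to B score.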
MrgX1 ag – agonists of human MrgX1 receptor, primary screen, HEK293 cells, Fluo-4 calcium flux; Mas-related G-protein coupled receptor member X1 (Homo sapiens), Q96LB2; 310,000 tested, 0.44% active; Fluo-4 calcium fluorescence, agonist mode; stronger effect = higher value; B-score at 10 µM; AID 588627, 2011;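 active = calcium response B-score plate-corrected fluorescence ratio at least 3 library SD, with starting fluorescence B-score inside 5 SD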
Target sequence (Q96LB2 whole entry, looked up): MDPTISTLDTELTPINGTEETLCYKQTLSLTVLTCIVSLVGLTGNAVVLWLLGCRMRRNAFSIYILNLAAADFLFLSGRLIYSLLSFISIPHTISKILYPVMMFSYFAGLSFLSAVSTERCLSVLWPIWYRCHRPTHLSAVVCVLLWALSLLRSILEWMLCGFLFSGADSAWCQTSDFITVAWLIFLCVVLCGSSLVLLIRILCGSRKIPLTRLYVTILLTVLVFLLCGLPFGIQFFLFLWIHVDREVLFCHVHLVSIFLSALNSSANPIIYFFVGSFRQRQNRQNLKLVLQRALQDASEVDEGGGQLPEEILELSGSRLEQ
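System: HEK293 cells stably expressing human MrgX1 receptor; Dosing: test compound in the initial addition of three; Schedule: overnight plating, then 30 min 37 °C plus 30 min room-temperature dye loading; Detection: kinetic calcium dye fluorescence, Fluo-4 NW; Controls: per-plate positive and negative controls for Z′ factor.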
MrgX1 antagonist – antagonists of human MrgX1 receptor, primary screen, HEK293 cells, Fluo-4 calcium flux; Mas-related G-protein coupled receptor member X1 (Homo sapiens), Q96LB2; BAM8-22 antagonism; stronger effect = lower value; B-score at 10 µM; 310,000 tested, 1.3% active; AID 588676, 2011;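 active = calcium-response B-score plate-corrected more than 3 library SD below zero, starting fluorescence within 5 deviations, no agonist response on first addition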;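 note: peak minus trough fluorescence over baseline after final BAM8-22 challenge near maximal dose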
MrgX1 PAM – positive allosteric modulators of MrgX1, primary screen, HEK293 cells, Fluo-4 calcium flux; Mas-related G-protein coupled receptor member X1 (Homo sapiens), Q96LB2; FDSS; stronger effect = higher value; B-score at 10 µM; 310,000 tested, 0.63% active; AID 588675, 2011;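 active = plate-corrected calcium response at least 3 library SD above typical, normal starting fluorescence, not activating the receptor alone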;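 note: compound read alongside a low EC10 to EC30 dose of BAM8-22 agonist; peak minus trough fluorescence over baseline measured at the second addition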
RGS4 inh valid – enhanced carbachol calcium response, M3R/RGS4 cells, RGS4 inhibitor project, cell-based, validation screen, HEK293 M3R/RGS4, calcium flux; 1,700 tested, 65% active; carbachol calcium Fluo-4 fluorescence; carbachol added at its EC20; 0 = buffer wells, 100 = carbachol control; shares compounds with RGS4 inh; calcium response, % at 10 µM;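 active = duplicate-averaged calcium response above the buffer-only control mean plus 5 SD of those controls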;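 note: integrated fluorescence ratio F max minus min over baseline F0; higher response in RGS4-induced cells means RGS4 inhibition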
M3R Ca ctr – carbachol calcium response in non-induced M3R cells, confirmation, counter-screen for RGS4 inhibitor project, cell-based, HEK293 M3R; shares compounds with RGS4 inh; carbachol calcium Fluo-4; submaximal (EC20) carbachol stimulus; buffer wells 0%, carbachol control wells 100%; activity (percent), % at 10 µM; 1,900 tested, 20% active; call rule not given here;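 note: RGS4 induction absent so cells express M3R without RGS4; higher means more calcium signal and flags a non-specific hit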
RGS4 inh ctr2 – second RGS4 inhibitor counter-screen in uninduced cells lacking carbachol; shares compounds with RGS4 inh; HEK293 M3R/RGS4 non-induced, Fluo-4 calcium, no carbachol; normalised: buffer wells 0%, carbachol wells 100%; calcium response (agonist-mode artifact), % at 10 µM; 1,900 tested, 22% active;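 active = duplicate-averaged calcium rise in uninduced cells above buffer wells' mean plus 5 SD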
Large screens that a line does not name were inactive (follow-up assays come after a bar, where shown).

CCOC(=O)C1=C(C)NC2=C(C(=O)CCC2)C1c1ccc(N(C)C)cc1 (centres undefined)	none
C=CCc1c(C)nc(SC)nc1Nc1ccc(C(=O)O)cc1	none
CCN1CCN(C(=O)CN(c2cccc(Br)c2)S(=O)(=O)c2ccccc2)CC1	none
O=C(OCCN1CCOCC1)c1ccc2c(c1)OCCO2	none
N#Cc1c(NC(=O)C2CC=CCC2C(=O)O)sc2c1CCCCCC2 (centres undefined)	RGS4 inh 5.03 | RGS4 inh valid 19.5% | M3R Ca ctr inactive | RGS4 inh ctr2 inactive
CCOC(=O)CC1C(=O)NCCN1S(=O)(=O)c1ccc(F)cc1 (centres undefined)	none
CCOCc1nnc(NS(C)(=O)=O)s1	none
Cn1c(SC2C(=O)CC(C)(C)CC2=O)nnc1-c1ccco1	none
Cc1nn(-c2ccccc2)c(N2CCCCC2)c1/C=N/O	none
CN(c1ccccc1)c1ccc(/C=C/[N+](=O)[O-])cc1	RGS4 inh 6.1 | RGS4 inh valid 32% | M3R Ca ctr inactive | RGS4 inh ctr2 108%
Cc1cc(Nc2ccc(F)cc2)nc(N)n1	none
CCCCN(CC)C(=O)Cn1cnc2sc(C)c(S(=O)(=O)N3CCC(C)CC3)c2c1=O	none
Cc1cccc(OCC(=O)NNC(=O)CCc2ccccc2)c1	none (no result: MrgX1 ag, MrgX1 antagonist, MrgX1 PAM)
C[C@]12C(=O)N(c3cccc(F)c3)C(=O)N1[C@@H]1c3ccccc3OC[C@@H]1[C@H]2c1ccccc1	none | RGS4 inh valid inactive | M3R Ca ctr inactive | RGS4 inh ctr2 inactive
CCn1nc(NS(=O)(=O)c2ccc(C)cc2)c2cc3ccccc3nc21	none
COc1ccc2[nH]cc(CCn3ccc(O)c(C/C=C/c4ccccc4)c3=O)c2c1	RGS4 inh 7.3 | RGS4 inh valid 18% | M3R Ca ctr inactive | RGS4 inh ctr2 inactive
O=C1NN(c2ccccc2)C(=O)/C1=C/c1ccc(-c2ccc(C(=O)O)cc2)o1	none
O=C(NC(=S)NCCc1ccccc1)C1CCCCC1	none
C[C@]12C(=O)N(c3ccccc3)C(=O)N1[C@@H]1c3ccccc3OC[C@@H]1[C@H]2c1ccccc1	none | RGS4 inh valid inactive | M3R Ca ctr inactive | RGS4 inh ctr2 inactive
Cc1ccc2cc(CN(CC3CCCO3)C(=O)c3cccs3)c(=O)[nH]c2c1 (centres undefined)	none
COc1cc(C2C(C#N)=C(N)Oc3c2c(-c2ccccc2)nn3-c2ccccc2)cc(OC)c1OC (centres undefined)	none | M3R Ca ctr inactive | RGS4 inh ctr2 inactive
O=C(NC1(C(F)(F)F)C(=O)Nc2c1c(=O)[nH]c(=O)n2Cc1ccccc1)c1ccc(Cl)cc1 (centres undefined)	none
N#CC1=C2N=C(N)c3ccccc3N2C2=C(C(=O)CCC2)C1c1ccc(F)cc1 (centres undefined)	none | M3R Ca ctr inactive | RGS4 inh ctr2 inactive
CCn1nc(NS(=O)(=O)c2ccccc2)c2cc3cccc(C)c3nc21	none | M3R Ca ctr inactive | RGS4 inh ctr2 inactive
O=C1/C(=C\c2cccnc2)Sc2ccccc21	RGS4 inh 5.1 | RGS4 inh valid 32% | M3R Ca ctr 36% | RGS4 inh ctr2 39%
O=C(Nc1ccc(OC(F)(F)F)cc1)Nc1cccnc1	none
COc1cccc(-c2nc(=S)c3c(o2)CCCC3)c1	none
O=c1cc(N=Nc2ccc(Cl)cc2)[nH]c(=O)[nH]1	RGS4 inh 17 | RGS4 inh valid 22% | M3R Ca ctr inactive | RGS4 inh ctr2 inactive
Cc1ccc(-c2nc(NCc3cccnc3)c3ccccc3n2)cc1	none | RGS4 inh valid inactive | M3R Ca ctr inactive | RGS4 inh ctr2 inactive
CCCCCCCCCCCC(=O)N/N=C/c1ccco1	none
CCOC(=O)CSc1nc2ccc(N)cc2s1	none
COc1ccc2c(c1)C(=NNc1ccc(C(=O)O)cc1)c1cc(OC)ccc1-2	RGS4 inh 6.69 | RGS4 inh valid 22.5% | M3R Ca ctr inactive | RGS4 inh ctr2 inactive
COc1ccc(/C=C2\C(=O)ON=C2c2ccccc2)cc1OC	none | M3R Ca ctr inactive | RGS4 inh ctr2 8.5%
CCc1ccc(S(=O)(=O)Nc2cc3c(cc2N2CCOCC2)n(C)c(=O)c(=O)n3C)cc1	none
O=C(CC(Nc1ccc(F)cc1)C(=O)OCC(=O)c1cccs1)c1ccccc1 (centres undefined)	RGS4 inh 6.15 | RGS4 inh valid inactive | M3R Ca ctr inactive | RGS4 inh ctr2 inactive
O=C(c1ccc(S(=O)(=O)Cc2ccccc2Cl)c([N+](=O)[O-])c1)N1CCN(c2ccccn2)CC1	none
Cc1ccc2[nH]c(=O)c(C(c3nnnn3C(C)(C)C)N(Cc3ccco3)CC3CCCO3)cc2c1 (centres undefined)	none | RGS4 inh valid inactive | M3R Ca ctr inactive | RGS4 inh ctr2 inactive
O=C(Nc1cccc(C(=O)N2CCCC2)c1)c1ccccc1Cl	none
Cc1nc(S/C(=C/c2ccc(-c3ccc(C(=O)O)cc3)o2)C(=O)O)n[nH]1	none
O=C(CCN1CCc2ccccc2C1)Nc1ccc2c(c1)OCO2	none
O=C(Nc1cccc(-c2cn3c(n2)SCC3)c1)c1ccc2ccccc2n1	none

Screening data as filed in PubChem.
